From ChEMBL document CHEMBL4033697, “Synthesis of methanesulphonamido-benzimidazole derivatives as gastro-sparing antiinflammatory agents with antioxidant effect” (Bioorg Med Chem Lett, 2017)

What was measured:
[1] = test system: Rattus norvegicus; assay: Ulcerogenicity in rat model of carrageenan-induced paw edema assessed as diameter of lesion in gastric wall at 75 mg/kg, po measured after 5 hrs; format: toxicity, organism-based; conditions: in vivo
How it was run: (§1)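 After oral dosing in 0.5% CMC in the carrageenan paw model, rats were killed by cervical dislocation. Stomachs were inflated with 2% formalin, immersed 10 min to fix, and opened along the greater curvature. Longest lesion diameters were summed as a total lesion score (mm) per animal and averaged per group. Rofecoxib served as negative control and indomethacin as positive control.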

[2] = Antioxidant activity of the compound in phosphate buffer at pH 6.6 assessed as potassium ferric cyanide ion reducing activity at 25 umol/ml after 20 mins by spectrophotometric method relative to control; format: functional; parameters: scale not given: the % may be the effect or the level left
How it was run: (§2)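 Methanolic sample (1.0–50.0 […], units as printed) mixed with 0.2 M phosphate buffer pH 6.6 and 1% K3Fe(CN)6, 50 °C for 20 min; cooled, 10% TCA added, aliquot diluted with water plus 0.1% FeCl3, 10 min stand. A700 read against a methanol control; triplicate. Reducing power (%) = [(Atest − Acontrol)/Atest] × 100; EC50 derived; ascorbic acid standard.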

[3] = Antioxidant activity of the compound in phosphate buffer at pH 6.6 assessed as potassium ferric cyanide ion reducing activity at 1 umol/ml after 20 mins by spectrophotometric method relative to control; format: functional; parameters: scale not given: the % may be the effect or the level left; how it was run: as §2
[4] = Antioxidant activity of the compound in phosphate buffer at pH 6.6 assessed as potassium ferric cyanide ion reducing activity at 2.5 umol/ml after 20 mins by spectrophotometric method relative to control; format: functional; parameters: scale not given: the % may be the effect or the level left; how it was run: as §2
[5] = Antioxidant activity of the compound in phosphate buffer at pH 6.6 assessed as potassium ferric cyanide ion reducing activity at 5 umol/ml after 20 mins by spectrophotometric method relative to control; format: functional; parameters: scale not given: the % may be the effect or the level left; how it was run: as §2
[6] = test system: Rattus norvegicus; assay: Anti-inflammatory activity in po dosed rat assessed as reduction in carrageenan-induced paw edema measured after 5 hrs by plethysmographic method; format: functional
How it was run: (§3)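 Rats; carrageenan in 0.9% saline injected into paw; compound suspended in 0.5% w/v CMC given orally 30 min after carrageenan, three graded doses per compound. Paw volume by plethysmograph before and at intervals after treatment; values at 5 h. % reduction in edema = (1 − Vt/Vc) × 100 versus carrageenan control; ED50 from the three graded doses; one-way ANOVA.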

[7] = test system: Rattus norvegicus; assay: Anti-inflammatory activity in rat assessed as reduction in carrageenan-induced paw edema at 25 mg/kg, po measured after 5 hrs by plethysmographic method relative to control; format: functional; parameters: scale not given: the % may be the effect or the level left; how it was run: as §3
[8] = test system: Rattus norvegicus; assay: Ulcerogenicity in rat model of carrageenan-induced paw edema assessed as diameter of lesion in gastric wall at 25 mg/kg, po measured after 5 hrs; format: toxicity, organism-based; conditions: in vivo; how it was run: as §1
[9] = Antioxidant activity of the compound in phosphate buffer at pH 6.6 assessed as potassium ferric cyanide ion reducing activity after 20 mins by spectrophotometric method; format: functional; how it was run: as §2
[10] = test system: Rattus norvegicus; assay: Anti-inflammatory activity in rat assessed as reduction in carrageenan-induced paw edema at 5 mg/kg, po measured after 5 hrs by plethysmographic method relative to control; format: functional; parameters: scale not given: the % may be the effect or the level left; how it was run: as §3
[11] = Antioxidant activity of the compound in phosphate buffer at pH 6.6 assessed as potassium ferric cyanide ion reducing activity at 50 umol/ml after 20 mins by spectrophotometric method relative to control; format: functional; parameters: scale not given: the % may be the effect or the level left; how it was run: as §2
[12] = test system: Rattus norvegicus; assay: Ulcerogenicity in rat model of carrageenan-induced paw edema assessed as diameter of lesion in gastric wall at 5 mg/kg, po measured after 5 hrs; format: toxicity, organism-based; conditions: in vivo; how it was run: as §1
[13] = test system: Rattus norvegicus; assay: Toxicity in rat model of carrageenan-induced paw edema assessed as behavioral changes at 5 to 75 mg/kg, po measured during compound dosing; format: organism-based; conditions: in vivo
[14] = test system: Rattus norvegicus; assay: Anti-inflammatory activity in rat assessed as reduction in carrageenan-induced paw edema at 75 mg/kg, po measured after 5 hrs by plethysmographic method relative to control; format: functional; parameters: scale not given: the % may be the effect or the level left; how it was run: as §3
[15] = Antioxidant activity of the compound in phosphate buffer at pH 6.6 assessed as potassium ferric cyanide ion reducing activity at 10 umol/ml after 20 mins by spectrophotometric method relative to control; format: functional; parameters: scale not given: the % may be the effect or the level left; how it was run: as §2
[16] = test system: Rattus norvegicus; assay: Anti-inflammatory activity in rat assessed as reduction in carrageenan-induced paw edema at 10 mg/kg, po measured after 5 hrs by plethysmographic method relative to control; format: functional; parameters: scale not given: the % may be the effect or the level left; how it was run: as §3
[17] = test system: Rattus norvegicus; assay: Ulcerogenicity in rat model of carrageenan-induced paw edema assessed as diameter of lesion in gastric wall at 10 mg/kg, po measured after 5 hrs; format: toxicity, organism-based; conditions: in vivo; how it was run: as §1
[18] = test system: Rattus norvegicus; assay: Toxicity in rat model of carrageenan-induced paw edema assessed as behavioral changes at 2.5 to 40 mg/kg, po measured during compound dosing; format: organism-based; conditions: in vivo
[19] = test system: Rattus norvegicus; assay: Ulcerogenicity in rat model of carrageenan-induced paw edema assessed as diameter of lesion in gastric wall at 40 mg/kg, po measured after 5 hrs; format: toxicity, organism-based; conditions: in vivo; how it was run: as §1
[20] = test system: Rattus norvegicus; assay: Anti-inflammatory activity in rat assessed as reduction in carrageenan-induced paw edema at 40 mg/kg, po measured after 5 hrs by plethysmographic method relative to control; format: functional; parameters: scale not given: the % may be the effect or the level left; how it was run: as §3
[21] = test system: Rattus norvegicus; assay: Anti-inflammatory activity in rat assessed as reduction in carrageenan-induced paw edema at 2.5 mg/kg, po measured after 5 hrs by plethysmographic method relative to control; format: functional; parameters: scale not given: the % may be the effect or the level left; how it was run: as §3
[22] = test system: Rattus norvegicus; assay: Ulcerogenicity in rat model of carrageenan-induced paw edema assessed as diameter of lesion in gastric wall at 2.5 mg/kg, po measured after 5 hrs; format: toxicity, organism-based; conditions: in vivo; how it was run: as §1

SMILES	Activity [1] [mm]	Activity [2] [%]	Activity [3] [%]	Activity [4] [%]	Activity [5] [%]	ED50 [6] [mg/kg]	Activity [7] [%]	Activity [8] [mm]	EC50 [9] [mM]	Activity [10] [%]	Activity [11] [%]	Activity [12] [mm]	Activity [13]	Activity [14] [%]	Activity [15] [%]	further results
CCCCCCn1c(CCC)nc2cc(N)ccc21	1.06	57.1	6	12.9	34.5	5.16	49.8	0.52	10.3	33.13	65.9	0.27	Non-Toxic	69.13	48	
O=C1O[C@H]([C@@H](O)CO)C(O)=C1O [ASCORBIC ACID]		65.2	6.8	15.5	39.8				7.4		69.4				60.8	
CCCCCn1c(CCC)nc2cc(N)ccc21	1.06	60.1	8.7	18.7	30.2	5.47	54.36	0.52	10.2	45.91	67.3	0.27	Non-Toxic	66.36	49	
CCCCCn1c(CCC)nc2cc([N+](=O)[O-])ccc21	1.03	20.8	0.4	2.1	5.8	4.8	68.18	0.69	> 50	63.64	39.8	0.33	Non-Toxic	68.18	10.7	
COc1ccc2c(c1)c(CC(=O)O)c(C)n2C(=O)c1ccc(Cl)cc1 [INDOMETHACIN]						2.2										Activity [16]: 75%; Activity [17]: 19.4 mm
CCCCCCn1c(CCC)nc2cc(NS(C)(=O)=O)ccc21		69.6	10.6	29.2	49.7	2.45			5.1		75.4				66.5	Activity [18]: Non-Toxic; Activity [19]: 1.02 mm; Activity [20]: 97.62%; Activity [16]: 86.36%; Activity [21]: 50.18%; Activity [17]: 0.69 mm; Activity [22]: 0.2 mm
CCCc1nc2ccccc2[nH]1	0.42					5.53	53.18	0.2		0.45		0.1	Non-Toxic	77.27		
CCCCn1c(CCC)nc2cc([N+](=O)[O-])ccc21	1.04	29.2	0.6	2.5	6.8	4.79	47.73	0.7	> 50	29.55	45.4	0.35	Non-Toxic	52.27	16.8	
CCCCCCn1c(CCC)nc2cc([N+](=O)[O-])ccc21	1.26	30.1	0.9	2.8	6.8	3.97	61.26	0.54	> 50	51.87	45.9	0.22	Non-Toxic	78.25	17.9	
CCCc1nc2cc([N+](=O)[O-])ccc2[nH]1	0.32						6.82	0.22		2.27		0	Non-Toxic	6.82		
CCCCn1c(CCC)nc2cc(N)ccc21	1.13	55.6	6.3	15.4	29.9	5.52	56.82	0.54	18.2	59.09	62.5	0.28	Non-Toxic	59.09	44.8	
CCCCn1c(CCC)nc2cc(NS(C)(=O)=O)ccc21		70.3	12.2	31.3	59.8	2.58			4		73.5				61.8	Activity [18]: Non-Toxic; Activity [19]: 1.1 mm; Activity [20]: 92.73%; Activity [16]: 86.36%; Activity [21]: 43.64%; Activity [17]: 0.51 mm; Activity [22]: 0.27 mm
